Active and inactive are the calls of the source. No cut-off for these calls is given here.
Tests used:
[1] = Cytotoxicity against human KATO III cells assessed as cell viability after 24 hrs by MTT assay; assay type: functional, cell-based
Summary of the method: (§1)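 Cells exposed to compounds at 3.125 to 50 µM for 24 h; proliferation read by MTT assay; IC50 (µM) reported. Panel: leukemia lines HL-60, U937, THP-1, Jurkat; stomach KATO III; colon HCT-15; hepatoma HepG2; normal skin fibroblasts NB1RGB and HF-19.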

[2] = system: HCT-15; test: Cytotoxicity against human HCT15 cells assessed as cell viability after 24 hrs by MTT assay; assay type: functional, cell-based; conditions: HCT-15, 24 h; summary of the method: as §1
[3] = Cytotoxicity against human NB1RGB cells assessed as cell viability after 24 hrs by MTT assay; assay type: cell-based; summary of the method: as §1
[4] = system: HepG2; test: Cytotoxicity against human HepG2 cells assessed as cell viability after 24 hrs by MTT assay; assay type: functional, cell-based; conditions: HepG2, 24 h; summary of the method: as §1
[5] = system: HL-60; test: Induction of apoptosis in human HL60 cells assessed as DNA fragmentation at 12.5 uM after 24 hrs by agarose gel electrophoresis; assay type: functional, cell-based
Summary of the method: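 HL-60 cells treated with 12.5 µM compound for 24 h; DNA extracted and laddering resolved by agarose gel electrophoresis against a 100 bp marker; representative of three independent experiments.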

[6] = Cytotoxicity against human HF19 cells assessed as cell viability after 24 hrs by MTT assay; assay type: cell-based; conditions: HF19, 24 h; summary of the method: as §1
[7] = system: HL-60; test: Induction of apoptosis in human HL60 cells assessed as chromatin condensation at 12.5 uM after 24 hrs by Hoechst 33258 staining-based fluorescent microscopy; assay type: functional, cell-based
Summary of the method: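 Nuclear morphology: HL-60 cells treated 24 h with 12.5 µM compound, stained with Hoechst 33258, and viewed by fluorescence microscopy at ×400; representative of three independent experiments.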

[8] = system: HL-60; test: Cytotoxicity against human HL60 cells assessed as cell viability after 24 hrs by MTT assay; assay type: functional, cell-based; conditions: HL-60, 24 h; summary of the method: as §1
[9] = system: Jurkat; test: Cytotoxicity against human Jurkat cells assessed as cell viability after 24 hrs by MTT assay; assay type: functional, cell-based; summary of the method: as §1
[10] = system: U-937; test: Cytotoxicity against human U937 cells assessed as cell viability after 24 hrs by MTT assay; assay type: functional, cell-based; conditions: U-937, 24 h; summary of the method: as §1
[11] = system: THP-1; test: Cytotoxicity against human THP1 cells assessed as cell viability after 24 hrs by MTT assay; assay type: functional, cell-based; conditions: THP-1, 24 h; summary of the method: as §1
[12] = system: HL-60; test: Induction of apoptosis in human HL60 cells assessed as DNA fragmentation at 12.5 uM after 24 hrs by agarose gel electrophoresis in presence of caspase inhibitior Z-VAD-FMK and Z-DEVD-FMK; assay type: functional, cell-based
Summary of the method: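 HL-60 cells pretreated 1 h with 50 µM caspase inhibitor (z-VAD-FMK, broad; z-DEVD-FMK, caspase-3), then given 12.5 µM compound for 24 h; DNA fragmentation by agarose gel electrophoresis; representative of three independent experiments.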

[13] = system: HL-60; test: Induction of apoptosis in human HL60 cells assessed as activation of caspase 3 at 12.5 uM by Western blot analysis; assay type: functional, cell-based; conditions: TDE = time-dependent effect
Summary of the method: (§2)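 HL-60 cells given 12.5 µM compound for 6–24 h, then lysed; caspase-3 and PARP (cleavage) probed by Western blot with β-actin as loading control; representative of three independent experiments.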

[14] = system: HL-60; test: Induction of apoptosis in human HL60 cells assessed as DNA fragmentation at 12.5 uM by agarose gel electrophoresis; assay type: functional, cell-based; conditions: TDE = time-dependent effect
Summary of the method: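 Time course: HL-60 cells exposed to 12.5 µM compound for 6–24 h; DNA fragmentation assessed by agarose gel electrophoresis; representative of three independent experiments.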

[15] = system: HL-60; test: Induction of apoptosis in human HL60 cells assessed as PARP cleavage at 12.5 uM by Western blot analysis; assay type: functional, cell-based; conditions: TDE = time-dependent effect; summary of the method: as §2

| SMILES | IC50 [1] [µM] | IC50 [2] [µM] | IC50 [3] [µM] | IC50 [4] [µM] | Activity [5] | IC50 [6] [µM] | Activity [7] | IC50 [8] [µM] | IC50 [9] [µM] | IC50 [10] [µM] | IC50 [11] [µM] | Activity [12] | Activity [13] | Activity [14] | Activity [15] |
| --- | --- | --- | --- | --- | --- | --- | --- | --- | --- | --- | --- | --- | --- | --- | --- |
| CCC(C)C(=O)c1c(O)c(CC=C(C)C)c(O)c2c([C@@H](O)CC)cc(=O)oc12 (some centres not stated) | 24.1 | > 50 | > 50 | > 50 | Active | > 50 | Active | 13.7 | 29.9 | 18.8 | 9.23 |  |  |  |  |
| CCC(C)C(=O)c1c(O)c(C/C=C(\C)CCC=C(C)C)c(O)c2c([C@@H](O)CC)cc(=O)oc12 (some centres not stated) [SURANGIN C] | 10.6 | > 50 | > 50 | > 50 | Active | > 50 | Active | 13.3 | 23.1 | 27.6 | 21.5 |  |  |  |  |
| O=c1cc(-c2ccc(O)c(-c3c(O)cc(O)c4c(=O)cc(-c5ccc(O)cc5)oc34)c2)oc2cc(O)cc(O)c12 [AMENTOFLAVONE] | > 50 | > 50 | > 50 | > 50 | inactive | > 50 |  | > 50 | > 50 | > 50 | > 50 |  |  |  |  |
| CCC(C)C(=O)c1c(O)c2c(c3c([C@@H](O)CC)cc(=O)oc13)OC(C(C)(C)O)C2 (some centres not stated) | > 50 | > 50 | > 50 | > 50 | inactive | > 50 |  | 29.2 | > 50 | 33.4 | 40.6 |  |  |  |  |
| CCCC(=O)c1c2c(c3oc(=O)cc(CCC)c3c1O)C=CC(C)(C)O2 | > 50 | > 50 | > 50 | > 50 | inactive | > 50 |  | 37.2 | > 50 | 47.6 | > 50 |  |  |  |  |
| O=c1cc(-c2ccc(O)cc2)oc2cc(O)c([C@@H]3O[C@H](CO)[C@@H](O)[C@H](O)[C@H]3O)c(O)c12 [ISOVITEXIN] | > 50 | > 50 | > 50 | > 50 | inactive | > 50 |  | > 50 | > 50 | > 50 | > 50 |  |  |  |  |
| CCCC(=O)c1c(O)c(C/C=C(\C)CCC=C(C)C)c(O)c2c([C@@H](O)CC)cc(=O)oc12 [KAYEASSAMIN A] | 12 | > 50 | > 50 | > 50 | Active | > 50 | Active | 11.9 | 19.8 | 19.9 | 16.7 | inactive | tde | tde | tde |

Source: ChEMBL document CHEMBL2311482, “Antiproliferative and apoptotic effects of compounds from the flower of Mammea siamensis (Miq.) T. Anders. on human cancer cell lines” (Bioorg Med Chem Lett, 2013)
